# Source: ChEMBL document CHEMBL1914305, “Synthesis and structure-activity evaluation of isatin-β-thiosemicarbazones with improved selective activity toward multidrug-resistant cells expressing P-glycoprotein” (J Med Chem, 2011)
# Activity calls are given as the source filed them. The rule behind the calls is not given here.
# Legend:
# [1] = Cytotoxicity against human KB-3-1 cells after 72 hrs by MTT assay; assay type: functional, cell-based; conditions: KB 3-1, 72 h
# Summary of the method: (§1)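 Grown in DMEM with 10% FBS. MTT assay: 4000 cells/well, 24 h settling, serial dilutions of drug, 72 h at 37 °C in 5% CO2. MTT in IMDM 4 h, then acidified ethanol 15 min, A570 with 690 nm background. Three experiments in triplicate. KB-V1-R comes from KB-V1 grown long-term drug-free.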
# [2] = Cytotoxicity against vinblastine-selected human KBV1 cells after 72 hrs by MTT assay; assay type: functional, cell-based; conditions: KB-V1, 72 h
# Summary of the method: as §1, with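 “background. IC50 is the concentration reducing absorbance to 50% of untreated control.” for “background.”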
# [3] = Selectivity ratio of IC50 for human KB-3-1 cells to IC50 for human KBV1 cells selected at 1 ug/mL vinblastine; assay type: functional
# Summary of the method: (§2)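 Selectivity ratio: IC50 in the parental or empty-vector cells divided by IC50 in the P-gp-expressing cells (KB-V1, or ABCB1-transfected LLC-PK1). MTT assay: 4000 cells/well established for 24 h, then 72 h exposure to serially diluted drug at 37 °C, 5% CO2. MTT for 4 h, acidified ethanol lysis, A570 corrected at A690. IC50 is the concentration giving 50% of untreated absorbance, from at least three experiments.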
# [4] = system: OVCAR-8; assay: Cytotoxicity against human OVCAR8 cells after 72 hrs by MTT assay; assay type: functional, cell-based; conditions: OVCAR-8, 72 h
# Summary of the method: (§3)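 Lines grown in RPMI with 10% FBS and 2 mM L-glutamine. MTT assay: 4000 cells/well attached 24 h before serially diluted drug, then 72 h exposure at 37 °C, 5% CO2. MTT in IMDM 4 h, lysis in acidified ethanol 15 min, absorbance 570 nm minus 690 nm. IC50 is the concentration halving untreated absorbance. Three independent experiments, each in triplicate.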
# [5] = system: NCI/ADR-RES; assay: Cytotoxicity against adriamycin-selected human NCI/ADR-RES cells after 72 hrs by MTT assay; assay type: functional, cell-based; summary of the method: as §3
# [6] = system: HEK293; assay: Cytotoxicity against human HEK293 cells after 72 hrs by MTT assay; assay type: functional, cell-based; conditions: HEK293, 72 h
# Summary of the method: as §1, with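 “background. IC50 is the concentration reducing absorbance to 50% of untreated control.” for “background.”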
# [7] = system: HEK293; assay: Cytotoxicity against human HEK293 cells transfected with plasmid expressing MDR1 after 72 hrs by MTT assay; assay type: functional, cell-based; conditions: HEK293, 72 h
# Summary of the method: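 ABCB1-transfected HEK293 grown in DMEM with 10% FBS and 1 mg/mL G418. MTT assay: 4000 cells/well for 24 h, serial drug dilutions, 72 h at 37 °C, 5% CO2. MTT 4 h, acidified ethanol lysis, A570 corrected at 690 nm. IC50 at 50% of untreated absorbance. Three experiments in triplicate.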
# [8] = Cytotoxicity against doxorubicin-selected human ZR-75B cells after 72 hrs by MTT assay; assay type: functional, cell-based; summary of the method: as §3
# [9] = system: NIH3T3; assay: Cytotoxicity against mouse NIH/3T3 cells after 72 hrs by MTT assay; assay type: cell-based; conditions: NIH3T3, 72 h
# Summary of the method: as §1, with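 “background. IC50 is the concentration reducing absorbance to 50% of untreated control.” for “background.”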
# [10] = system: NIH3T3; assay: Cytotoxicity against mouse NIH/3T3 cells selected at 30 ug/ml vincristine after 72 hrs by MTT assay; assay type: functional, cell-based; conditions: NIH3T3, 72 h, in the assay text read “30 ng/ml” for “30 ug/ml”
# Summary of the method: as §1, with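 “background. IC50 is the concentration reducing absorbance to 50% of untreated control.” for “background.”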
# [11] = system: NIH3T3; assay: Cytotoxicity against mouse NIH/3T3 cells transfected with wild type p-glycoprotein ABCB1 selected at 600 ug/ml vincristine after 72 hrs by MTT assay; assay type: functional, cell-based; conditions: NIH3T3, 72 h, in the assay text read “600 ng/ml” for “600 ug/ml”
# Summary of the method: as §1, with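 “background. IC50 is the concentration reducing absorbance to 50% of untreated control.” for “background.”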
# [12] = system: NIH3T3; assay: Cytotoxicity against 2.4 ug/mL vincristine selected mouse NIH/3T3 cells transfected with P-gp Ser to Asp phosphorylation mutant after 72 hrs by MTT assay; assay type: functional, cell-based; conditions: NIH3T3, 72 h
# Summary of the method: as §1, with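 “background. IC50 is the concentration reducing absorbance to 50% of untreated control.” for “background.”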
# [13] = system: NIH3T3; assay: Cytotoxicity against mouse NIH/3T3 cells transfected with wild-type P-gp G185 after 72 hrs by MTT assay; assay type: functional, cell-based; conditions: NIH3T3, 72 h
# Summary of the method: as §1, with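 “background. IC50 is the concentration reducing absorbance to 50% of untreated control.” for “background.”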
# [14] = system: NIH3T3; assay: Cytotoxicity against mouse NIH/3T3 cells selected at 1 ug/mL colchicine after 72 hrs by MTT assay; assay type: functional, cell-based; conditions: NIH3T3, 72 h
# Summary of the method: as §1, with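 “background. IC50 is the concentration reducing absorbance to 50% of untreated control.” for “background.”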
# [15] = Cytotoxicity against human Ew36 cells after 72 hrs by MTT assay; assay type: functional, cell-based; conditions: Ew36, 72 h; summary of the method: as §3
# [16] = Cytotoxicity against human Ew36 cells selected at 120 ng/mL vincristine after 72 hrs by MTT assay; assay type: functional, cell-based; conditions: Ew36, 72 h; summary of the method: as §3
# [17] = Cytotoxicity against human MES-SA cells after 72 hrs by MTT assay; assay type: functional, cell-based
# Summary of the method: (§4)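 MES-SA and MES-SA/Dx5 lines kept in McCoy's 5A with 10% FBS. MTT assay: seeded at 4000 cells/well for 24 h, serial drug dilutions, 72 h at 37 °C and 5% CO2. MTT 4 h, acidified ethanol lysis, A570 corrected at 690 nm. IC50 is 50% absorbance versus untreated wells. Three separate experiments in triplicate.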
# [18] = Cytotoxicity against adriamycin-selected human MES-SA cells after 72 hrs by MTT assay; assay type: functional, cell-based; summary of the method: as §4
# [19] = system: SW-620; assay: Cytotoxicity against human SW620 cells after 72 hrs by MTT assay; assay type: functional, cell-based; conditions: SW-620, 72 h; summary of the method: as §3
# [20] = system: SW-620; assay: Cytotoxicity against human SW620 cells selected at 20 ng/mL adriamycin after 72 hrs by MTT assay; assay type: functional, cell-based; conditions: SW-620, 72 h; summary of the method: as §3
# [21] = system: LLC-PK1; assay: Cytotoxicity against pig LLC-PK1 cells transfected with empty vector after 72 hrs by MTT assay; assay type: cell-based; conditions: Sus scrofa, LLC-PK1, 72 h
# Summary of the method: (§5)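 LLC-PK1 empty-vector lines grown in M199 with 10% FBS; transfected lines also in 0.5 mg/mL G418. MTT assay: 4000 cells/well for 24 h, then serially diluted drug for 72 h at 37 °C, 5% CO2. MTT 4 h, acidified ethanol, A570 minus 690 nm. IC50 is 50% of untreated absorbance. Triplicate wells, three experiments.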
# [22] = system: LLC-PK1; assay: Cytotoxicity against pig LLC-PK1 cells after 72 hrs by MTT assay; assay type: cell-based; conditions: Sus scrofa, LLC-PK1, 72 h; summary of the method: as §5
# [23] = system: CHO; assay: Cytotoxicity against CHO cells after 72 hrs by MTT assay; assay type: cell-based; conditions: Cricetulus griseus
# Summary of the method: (§6)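 CHO and colchicine-selected C5 cells kept in AlphaMEM with 10% FBS. MTT assay: 4000 cells/well settled 24 h, then serially diluted drug added. Incubated 72 h at 37 °C, 5% CO2. MTT in IMDM for 4 h, then acidified ethanol lysis for 15 min. Read A570, background-corrected at 690 nm. IC50 is the concentration giving 50% of untreated absorbance. Three experiments, each in triplicate.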
# [24] = system: CHO; assay: Cytotoxicity against CHO cells selected at 1 ug/mL colchicine after 72 hrs by MTT assay; assay type: functional, cell-based; conditions: Cricetulus griseus; summary of the method: as §6
# [25] = Selectivity ratio of IC50 for pig LLC-PK1 cells transfected with empty vector to IC50 for pig LLC-PK1 cells; assay type: ADME, cell-based, Sus scrofa; conditions: read-out: Ratio IC50; summary of the method: as §2
# [26] = Cytotoxicity against P-gp expressing human KBV1 revertant cells after 72 hrs by MTT assay; assay type: functional, cell-based; conditions: KB-V1, 72 h, in the assay text read “P-gp-negative” for “P-gp expressing”
# Summary of the method: as §1, with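 “background. IC50 is the concentration reducing absorbance to 50% of untreated control.” for “background.”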
# [27] = Aqueous solubility of the compound; assay type: physicochemical; conditions: buffer
# [28] = system: KB-V1; assay: Cytotoxicity against P-gp expressing human KBV1 cells after 72 hrs by MTT assay in presence of 4 uM P-gp substrate Rh123; assay type: functional, cell-based
# [29] = system: NCI-H460; assay: Cytotoxicity against ABCG2-expressing human H460 cells at 10 to 20 uM after 72 hrs by MTT assay in presence of ABCG2 substrate 5 uM mitoxantrone; assay type: functional, cell-based
# [30] = system: NCI-H460; assay: Cytotoxicity against ABCG2-expressing human H460 cells at 10 uM after 72 hrs by MTT assay; assay type: functional, cell-based
# [31] = Cytotoxicity against P-gp-negative human KB-3-1 cells after 72 hrs by MTT assay in presence of 100 nM TQR; conditions: KB 3-1, 72 h
# [32] = Cytotoxicity against P-gp expressing human KBV1 cells after 72 hrs by MTT assay in presence of 100 nM TQR; conditions: KB-V1, 72 h
compound,measurement,setting,value
CN(C)c1ccc(NC(=S)N/N=C2\C(=O)Nc3ccccc32)cc1,IC50,[1],6.95 µM
same,IC50,[2],2.32 µM
same,Ratio IC50,[3],3
CCc1ccc(NC(=S)N/N=C2\C(=O)Nc3ccccc32)cc1,IC50,[1],4.05 µM
same,IC50,[2],1.34 µM
same,Ratio IC50,[3],3
O=C1Nc2ccccc2/C1=N/NC(=S)Nc1cc(F)c(F)c(F)c1,IC50,[1],4.41 µM
same,IC50,[2],2.15 µM
same,Ratio IC50,[3],2.1
COc1cccc2c1C(=O)c1c(O)c3c(c(O)c1C2=O)C[C@@](O)(C(=O)CO)C[C@@H]3O[C@H]1C[C@H](N)[C@H](O)[C@H](C)O1 [DOXORUBICIN],IC50,[2],4.7 µM
same,IC50,[4],0.14 µM
same,IC50,[5],9.3 µM
same,IC50,[6],0.01 µM
same,IC50,[7],0.42 µM
same,IC50,[8],2.02 µM
same,IC50,[9],0.05 µM
same,IC50,[10],0.08 µM
same,IC50,[11],0.69 µM
same,IC50,[12],17.5 µM
same,IC50,[13],0.38 µM
same,IC50,[14],1.58 µM
same,IC50,[15],0.01 µM
same,IC50,[16],0.24 µM
same,IC50,[17],0.03 µM
same,IC50,[18],0.87 µM
same,IC50,[19],0.01 µM
same,IC50,[20],0.24 µM
same,IC50,[21],0.2 µM
same,IC50,[22],19.7 µM
same,IC50,[23],0.08 µM
same,IC50,[24],9.7 µM
CNC(=S)N/N=C1\C(=O)Nc2ccccc21,IC50,[1],35.3 µM
same,IC50,[2],19.4 µM
same,Ratio IC50,[3],1.8
O=C1Nc2ccccc2/C1=N/NC(=S)Nc1ccc(F)cc1,IC50,[1],14.2 µM
same,IC50,[2],1.92 µM
same,Ratio IC50,[3],7.4
CC(C)(C)c1ccc(NC(=S)N/N=C2\C(=O)Nc3ccccc32)cc1,IC50,[1],8.13 µM
same,IC50,[2],0.71 µM
same,IC50,[21],29.3 µM
same,IC50,[22],2.89 µM
same,Ratio IC50,[3],14.8
same,selectivity ratio,[25],10.1
same,IC50,[26],6.5 µM
same,solubility,[27],0.8 µg/mL
same,Activity,[28],Active
same,Activity,[29],Active
same,Activity,[30],Active
same,IC50,[31],14.3 µM
same,IC50,[32],8.41 µM
O=C1Nc2ccccc2/C1=N/NC(=S)Nc1ccccc1,IC50,[1],3.53 µM
same,IC50,[2],1.47 µM
same,Ratio IC50,[3],2.4
O=C1Nc2ccccc2/C1=N/NC(=S)NCc1ccccc1,IC50,[1],11.7 µM
same,IC50,[2],7.63 µM
same,Ratio IC50,[3],1.5
Cc1ccc(NC(=S)N/N=C2\C(=O)Nc3ccccc32)cc1C,IC50,[1],4.37 µM
same,IC50,[2],2.2 µM
same,Ratio IC50,[3],2
CCCC1CCC(c2ccc(NC(=S)N/N=C3\C(=O)Nc4ccccc43)cc2)CC1 (stereo not drawn),IC50,[1],17.5 µM
same,IC50,[2],11 µM
same,Ratio IC50,[3],1.6
O=C1Nc2ccccc2/C1=N/NC(=S)Nc1ccc2c(c1)CCC2,IC50,[1],5.8 µM
same,IC50,[2],2.85 µM
same,Ratio IC50,[3],2
O=C1Nc2ccccc2/C1=N/NC(=S)Nc1ccc([N+](=O)[O-])cc1,IC50,[1],15.6 µM
same,IC50,[2],2.07 µM
same,IC50,[21],28.4 µM
same,IC50,[22],4.46 µM
same,Ratio IC50,[3],8.3
same,selectivity ratio,[25],6.4
same,IC50,[26],7.21 µM
same,solubility,[27],< 0.2 µg/mL
same,Activity,[28],Active
same,Activity,[29],Active
same,Activity,[30],Active
same,IC50,[31],10 µM
same,IC50,[32],6.35 µM
O=C1Nc2ccccc2/C1=N/NC(=S)Nc1ccc(Oc2ccccc2)cc1,IC50,[1],5.72 µM
same,IC50,[2],1.67 µM
same,Ratio IC50,[3],3.4
O=C1Nc2ccccc2/C1=N/NC(=S)Nc1cccnc1,IC50,[1],> 50 µM
same,IC50,[2],> 50 µM
